Experimental data as given in ChEMBL document CHEMBL1129254, “3-[2-(N-phenylacetamide)]-1,5-benzodiazepines: orally active, binding selective CCK-A agonists” (J Med Chem, 1996).

Columns and labels:
Cavia porcellus = species: Cavia porcellus; assay: Relative efficacy determined by the maximal contraction observed at 30 uM, standardized to CCK-8; format: functional
Summary of the method: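 Isolated guinea pig gallbladder contraction. Maximal contraction at 30 μM test ligand expressed relative to CCK-8 (1 μM) = 1.0; n ≥ 3.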

[1] = target: T1, Gastrin/cholecystokinin type B receptor (Homo sapiens, UniProt P32239); assay: Binding affinity against human Cholecystokinin type B receptor in CHO-K1 cells using [125I]-Bolton-Hunter CCK-8 as radioligand; format: cell-based
T1 sequence (P32239 whole entry): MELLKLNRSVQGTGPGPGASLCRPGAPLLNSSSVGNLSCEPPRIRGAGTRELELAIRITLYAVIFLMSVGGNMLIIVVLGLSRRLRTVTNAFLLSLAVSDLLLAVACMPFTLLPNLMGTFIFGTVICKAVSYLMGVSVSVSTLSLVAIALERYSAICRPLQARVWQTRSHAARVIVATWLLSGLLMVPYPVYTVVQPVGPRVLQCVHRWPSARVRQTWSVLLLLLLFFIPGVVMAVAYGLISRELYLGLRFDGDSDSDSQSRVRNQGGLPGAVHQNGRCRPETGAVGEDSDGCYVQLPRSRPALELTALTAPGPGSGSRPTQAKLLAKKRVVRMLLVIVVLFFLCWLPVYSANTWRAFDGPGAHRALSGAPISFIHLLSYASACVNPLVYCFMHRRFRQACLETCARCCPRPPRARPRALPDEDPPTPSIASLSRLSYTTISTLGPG

[2] = target: T2, Cholecystokinin receptor type A (Homo sapiens, UniProt P32238); assay: Binding affinity against human Cholecystokinin type A receptor in membrane preparation isolated from CHO-K1 cells stably transfected with cDNA of human CCK-A using [125I]-Bolton-Hunter CCK-8 as radioligand; format: cell membranes
T2 sequence (P32238 whole entry): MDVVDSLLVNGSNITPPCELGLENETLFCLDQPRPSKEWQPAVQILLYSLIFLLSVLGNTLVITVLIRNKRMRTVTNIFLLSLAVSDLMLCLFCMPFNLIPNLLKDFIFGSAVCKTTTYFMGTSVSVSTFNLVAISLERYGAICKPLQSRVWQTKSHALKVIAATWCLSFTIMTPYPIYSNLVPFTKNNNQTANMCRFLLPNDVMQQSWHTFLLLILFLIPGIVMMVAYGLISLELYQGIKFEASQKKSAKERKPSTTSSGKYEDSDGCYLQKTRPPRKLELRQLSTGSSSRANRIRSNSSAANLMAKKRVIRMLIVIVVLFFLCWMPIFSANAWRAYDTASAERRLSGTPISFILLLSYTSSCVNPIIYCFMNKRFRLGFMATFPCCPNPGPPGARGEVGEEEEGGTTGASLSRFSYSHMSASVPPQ

[3] = target: T3, Cholecystokinin receptor type A (Cavia porcellus) (UniProt Q63931); assay: In vitro agonist activity against Cholecystokinin type A receptor isolated from guinea pig gall bladder.; format: functional, tissue-based
T3 sequence (whole entry): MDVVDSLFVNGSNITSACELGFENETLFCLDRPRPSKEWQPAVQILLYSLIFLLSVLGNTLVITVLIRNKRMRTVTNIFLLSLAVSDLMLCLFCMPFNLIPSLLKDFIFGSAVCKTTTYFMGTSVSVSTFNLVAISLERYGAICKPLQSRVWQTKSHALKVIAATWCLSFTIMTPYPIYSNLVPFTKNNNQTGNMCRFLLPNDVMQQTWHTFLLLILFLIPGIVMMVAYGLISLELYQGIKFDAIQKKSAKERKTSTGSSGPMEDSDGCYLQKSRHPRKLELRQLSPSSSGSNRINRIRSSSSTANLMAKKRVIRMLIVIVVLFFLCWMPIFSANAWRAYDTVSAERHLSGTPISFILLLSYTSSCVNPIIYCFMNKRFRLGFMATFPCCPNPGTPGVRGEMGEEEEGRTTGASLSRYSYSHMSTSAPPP

Mus musculus [4] = assay: Compound tested in vivo for mouse gallbladder emptying at 0.1 uM/kg, ip; format: functional
Mus musculus [5] = assay: Compound tested in vivo for mouse gallbladder emptying at 1.0 uM/kg, po; format: functional
Mus musculus [6] = assay: Compound tested in vivo for mouse gallbladder emptying at 10 uM/kg, po; format: functional

| Compound | RE (Cavia porcellus) | IC50 [1] | IC50 [2] | ED50 [3] | Activity (Mus musculus [4]) | Activity (Mus musculus [5]) | Activity (Mus musculus [6]) |
| --- | --- | --- | --- | --- | --- | --- | --- |
| CC(C)N(C(=O)CN1C(=O)C(NC(=O)Cc2ccccc2)C(=O)N(c2ccccc2)c2ccccc21)c1ccccc1 (configuration not stated) | 0.3 | – | – | – | – | – | – |
| CC(C)N(C(=O)CN1C(=O)C(NC(=O)Oc2ccccc2)C(=O)N(c2ccccc2)c2ccccc21)c1ccccc1 (configuration not stated) | 0.2 | – | – | – | – | – | – |
| CC(C)N(C(=O)CN1C(=O)C(CC(=O)Nc2ccccc2)C(=O)N(c2ccccc2)c2ccccc21)c1ccccc1 (configuration not stated) | 0.5 | 832 nM | 155 nM | 430 nM | 63% | 34% | – |
| CC(C)N(C(=O)CN1C(=O)C(CC(=O)Nc2ccccc2)(Cc2ccccc2)C(=O)N(c2ccccc2)c2ccccc21)c1ccccc1 (configuration not stated) | – | 8910 nM | 389 nM | – | – | – | – |
| CC(C)N(C(=O)CN1C(=O)C(C)(CC(=O)Nc2ccccc2)C(=O)N(c2ccccc2)c2ccccc21)c1ccccc1 (configuration not stated) | 0.7 | 8320 nM | 75.9 nM | 200 nM | 73% | 36% | 73% |
| CC(C)N(C(=O)CN1C(=O)C(C)(NC(=O)Nc2ccccc2)C(=O)N(c2ccccc2)c2ccccc21)c1ccccc1 (configuration not stated) | 0.5 | 282 nM | – | > 10000 nM | – | – | – |
| CC(C)N(C(=O)CN1C(=O)C(NC(=O)Nc2ccccc2)C(=O)N(c2ccccc2)c2ccccc21)c1ccccc1 (configuration not stated) | 0.8 | – | – | 1600 nM | 78% | – | – |
| CSCC[C@H](NC(=O)[C@H](Cc1ccc(OS(=O)(=O)O)cc1)NC(=O)[C@@H](N)CC(=O)O)C(=O)NCC(=O)N[C@@H](Cc1c[nH]c2ccccc12)C(=O)N[C@@H](CCSC)C(=O)N[C@@H](CC(=O)O)C(=O)N[C@@H](Cc1ccccc1)C(N)=O [SINCALIDE] | 1 | – | – | 2 nM | – | – | – |
| CC(C)N(C(=O)CN1C(=O)C(OC(=O)Nc2ccccc2)C(=O)N(c2ccccc2)c2ccccc21)c1ccccc1 (configuration not stated) | 0.2 | – | – | – | – | – | – |
| CCC1(CC(=O)Nc2ccccc2)C(=O)N(CC(=O)N(c2ccccc2)C(C)C)c2ccccc2N(c2ccccc2)C1=O (configuration not stated) | 0.6 | 794 nM | – | 780 nM | 68% | 45% | 42% |
